# Active and inactive are the calls of the source. The rule behind the calls is not given here.
# Assays:
# [1] = test system: ACHN; assay: Cytotoxicity against human ACHN cells after 48 hrs by MTT assay; type: functional, cell-based
# Procedure, shortened: (§1)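 MTT assay. Cells seeded at 1×10^4 per well in DMEM with 10% FBS and grown 24 h at 37 °C under CO2. Compounds diluted in medium, vehicle control included, 48 h exposure. MTT (5 mg/mL stock) added for 4 h, formazan dissolved in DMSO, absorbance read at 570 nm. IC50 taken as the average of three independent experiments.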
# [2] = test system: MCF7; assay: Cytotoxicity against human MCF7 cells after 48 hrs by MTT assay; type: functional, cell-based; details: MCF7, 48 h; procedure, shortened: as §1
# [3] = test system: HeLa; assay: Cytotoxicity against human HeLa cells after 48 hrs by MTT assay; type: functional, cell-based; procedure, shortened: as §1
# [4] = test system: A549; assay: Cytotoxicity against human A549 cells after 48 hrs by MTT assay; type: functional, cell-based; details: A549, 48 h; procedure, shortened: as §1
# [5] = test system: HepG2; assay: Cytotoxicity against human HepG2 cells after 48 hrs by MTT assay; type: functional, cell-based; details: HepG2, 48 h; procedure, shortened: as §1
# [6] = test system: A549; assay: Induction of apoptosis in human A549 cells assessed as nuclear fragmentation at 25 nM incubated for 48 hrs by Hoechst staining based fluorescent microscopy; type: functional, cell-based
# Procedure, shortened: (§2)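 A549 cells, 10,000 per coverslip, cultured 24 h, then exposed to 25 nM for 48 h. Stained with Hoechst 33258 (0.5 mg/mL) for 30 min at 37 °C and washed in PBS. Random fields imaged by fluorescence microscopy and scored qualitatively for chromatin condensation, nuclear fragmentation and apoptotic bodies.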
# [7] = test system: A549; assay: Induction of cell cycle arrest in human A549 cells assessed as accumulation at G2/M phase at 50 nM after 48 hrs by propidium iodide staining based flow cytometry (reference value: 6.15%); type: functional
# [8] = test system: A549; assay: Induction of apoptosis in human A549 cells assessed as apoptotic bodies level at 25 nM incubated for 48 hrs by Hoechst staining based fluorescent microscopy; type: functional, cell-based; procedure, shortened: as §2
# [9] = molecular target: T1, Tubulin (Homo sapiens) (UniProt P68371+Q9H4B7+P0DPH7+P68366+Q13509+Q71U36+P04350+Q3ZCM7+P07437+P68363+Q9BQE3+Q6PEY2+Q13885+Q9BVA1+Q9BUF5); assay: Inhibition of tubulin (unknown origin) polymerization at 3 uM incubated for 1 hr by fluorescence assay; type: protein-complex assay
# Procedure, shortened: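 Fluorescence-reporter tubulin polymerization kit. PEM buffer with […], compounds at 3 μM final concentration. Fluorescence followed at ex 360/em 420 nm for 1 h at 37 °C. CA-4 positive control. Mean ± SD from two experiments, each in triplicate.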
# [10] = test system: A549; assay: Induction of apoptosis in human A549 cells assessed as caspase-3 activation at 50 nM incubated for 48 hrs by ELISA method; type: functional
# Procedure, shortened: (§3)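 A549 cells treated 48 h at 25 or 50 nM, with CA-4 at 50 nM as reference. Cells pelleted, PBS-washed, lysed 15 min and centrifuged. Supernatant assayed with a colorimetric caspase-3 kit. Mean ± SD from two experiments, each in triplicate.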
# [11] = test system: A549; assay: Induction of cell cycle arrest in human A549 cells assessed as accumulation at G0/G1 phase at 25 nM after 48 hrs by propidium iodide staining based flow cytometry (reference value: 87.75%); type: functional
# [12] = test system: A549; assay: Induction of apoptosis in human A549 cells assessed as chromatin condensation at 25 nM incubated for 48 hrs by Hoechst staining based fluorescent microscopy; type: functional, cell-based; procedure, shortened: as §2
# [13] = test system: A549; assay: Induction of cell cycle arrest in human A549 cells assessed as accumulation at S phase at 50 nM after 48 hrs by propidium iodide staining based flow cytometry (reference value: 4.69%); type: functional
# [14] = test system: A549; assay: Induction of ROS generation in human A549 cells at 25 nM incubated for 48 hrs by DCFH-DA staining based fluorescence assay; type: functional, cell-based
# Procedure, shortened: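 A549 cells exposed to 25 nM for 48 h, then loaded with 5 μM DCFH-DA for 30 min at 37 °C. DCF fluorescence read at ex 485/em 530 nm. CA-4 at 25 nM run in parallel.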
# [15] = test system: A549; assay: Induction of mitochondrial membrane potential loss in human A549 cells at 25 nM incubated for 48 hrs by JC1 dye staining based fluorescence assay; type: functional, cell-based
# Procedure, shortened: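 A549 cells exposed to 25 nM for 48 h, then loaded with JC-1 for 20 min at 37 °C. JC-1 green monomer emission (525 nm) compared with red aggregate emission (590 nm) to read depolarization. CA-4 at 25 nM included.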
# [16] = test system: A549; assay: Induction of microtubule network disruption in human A549 cells at 25 nM incubated for 48 hrs by immunohistochemistry; type: cell-based
# Procedure, shortened: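 A549 cells on glass coverslips exposed to 25 nM for 48 h, with CA-4 at 25 nM in parallel. Fixed in 3% paraformaldehyde/0.02% glutaraldehyde and permeabilized in methanol overnight at 4 °C. Blocked with 1% BSA, stained with mouse anti-tubulin primary and FITC-labelled anti-mouse IgG, and examined by fluorescence microscopy for microtubule network integrity.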
# [17] = molecular target: T1, Tubulin (Homo sapiens); assay: Binding affinity to tubulin (unknown origin) incubated for 60 mins by colchicine competition assay; type: protein-complex assay
# Procedure, shortened: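 Tubulin (3 μM) incubated with test agents (5, 10, 15, 20 μM) with and without 3 μM colchicine in 30 mM Tris buffer, 60 min at 37 °C. Tubulin–colchicine fluorescence read at ex 350/em 435 nm. Compound-alone signal subtracted from the compound+colchicine signal, Tris blank subtracted, values normalized to DMSO control. CA-4 positive control, taxol negative control.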
# [18] = test system: A549; assay: Induction of cell cycle arrest in human A549 cells assessed as accumulation at S phase at 25 nM after 48 hrs by propidium iodide staining based flow cytometry (reference value: 4.69%); type: functional
# [19] = test system: A549; assay: Induction of cell cycle arrest in human A549 cells assessed as accumulation at G2/M phase at 25 nM after 48 hrs by propidium iodide staining based flow cytometry (reference value: 6.15%); type: functional
# [20] = test system: A549; assay: Induction of cell cycle arrest in human A549 cells assessed as accumulation at subG1 phase at 50 nM after 48 hrs by propidium iodide staining based flow cytometry (reference value: 1.41%); type: functional
# [21] = test system: A549; assay: Induction of cell cycle arrest in human A549 cells assessed as accumulation at subG1 phase at 25 nM after 48 hrs by propidium iodide staining based flow cytometry (reference value: 1.41%); type: functional
# [22] = test system: A549; assay: Induction of DNA fragmentation in human A549 cells at 25 nM incubated for 48 hrs by agarose gel electrophoresis method; type: functional, cell-based
# Procedure, shortened: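 A549 cells (1×10^6) plated for 24 h, then exposed to 25 nM for 48 h. Cells pelleted and lysed. Lysate treated with SDS and RNase A for 2 h at 56 °C, then proteinase K for 2 h at 37 °C. DNA precipitated with ammonium acetate and cold ethanol, redissolved in TE buffer, and laddering run on 2% agarose gel.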
# [23] = molecular target: Tubulin; assay: Inhibition of tubulin (unknown origin) polymerization incubated for 1 hr by fluorescence assay; type: protein-complex assay, Homo sapiens
# [24] = test system: A549; assay: Induction of apoptosis in human A549 cells assessed as caspase-3 activation at 25 nM incubated for 48 hrs by ELISA method; type: functional; procedure, shortened: as §3
# [25] = test system: A549; assay: Induction of cell cycle arrest in human A549 cells assessed as accumulation at G0/G1 phase at 50 nM after 48 hrs by propidium iodide staining based flow cytometry (reference value: 87.75%); type: functional
Compound,IC50 [1],IC50 [2],IC50 [3],IC50 [4],IC50 [5],also measured
COc1ccc(Cn2cc(C(=O)Nc3cc(/C=C\c4cc(OC)c(OC)c(OC)c4)ccc3OC)nn2)cc1,3.31 µM,3.71 µM,2.95 µM,2.14 µM,2.08 µM,
COc1ccc(/C=C\c2cc(OC)c(OC)c(OC)c2)c(NC(=O)c2cn(Cc3ccc(F)cc3)nn2)c1O,3.39 µM,1.86 µM,0.33 µM,0.568 µM,0.354 µM,
COc1ccc(Cn2cc(C(=O)Nc3c(/C=C\c4cc(OC)c(OC)c(OC)c4)ccc(OC)c3O)nn2)cc1,5.89 µM,2.62 µM,3.54 µM,1.45 µM,1.2 µM,
COc1cccc(Cn2cc(C(=O)Nc3cc(/C=C\c4cc(OC)c(OC)c(OC)c4)cc(OC)c3OC)nn2)c1,2.89 µM,1.27 µM,0.57 µM,0.406 µM,0.513 µM,
COc1ccc(/C=C\c2cc(OC)c(OC)c(OC)c2)cc1NC(=O)c1cn(Cc2ccc(F)cc2)nn1,1.66 µM,0.597 µM,0.068 µM,0.053 µM,0.058 µM,Activity [6]: Active; Activity [7]: 25.73%; Activity [8]: Active; inhibition [9]: 66.8%; fold change (FC) [10]: 3; Activity [11]: 75.42%; Activity [12]: Active; Activity [13]: 7.93%; Activity [14]: Active; Activity [15]: Active; Activity [16]: Active; Activity [17]: Active; Activity [18]: 5.49%; Activity [19]: 17.57%; Activity [20]: 4.36%; Activity [21]: 1.52%; Activity [22]: Active; IC50 [23]: 1.16 µM; fold change (FC) [24]: 3; Activity [25]: 61.99%
COc1ccc(/C=C\c2cc(OC)c(OC)c(OC)c2)cc1NC(=O)c1cn(Cc2cc(OC)c(OC)c(OC)c2)nn1,2.04 µM,1.51 µM,0.19 µM,0.089 µM,0.62 µM,
COc1cc(/C=C\c2cc(OC)c(OC)c(OC)c2)cc(NC(=O)c2cn(Cc3ccc(F)cc3)nn2)c1OC,3.09 µM,0.897 µM,0.32 µM,0.066 µM,1.36 µM,
COc1ccc(Cn2cc(C(=O)Nc3cc(/C=C\c4cc(OC)c(OC)c(OC)c4)cc(OC)c3OC)nn2)cc1,1.7 µM,0.818 µM,0.081 µM,0.044 µM,0.098 µM,Activity [6]: Active; Activity [7]: 26.63%; Activity [8]: Active; inhibition [9]: 70.9%; fold change (FC) [10]: 3; Activity [11]: 69.59%; Activity [12]: Active; Activity [13]: 7.9%; Activity [14]: Active; Activity [15]: Active; Activity [16]: Active; Activity [17]: Active; Activity [18]: 7.84%; Activity [19]: 21.37%; Activity [20]: 3.46%; Activity [21]: 1.2%; Activity [22]: Active; IC50 [23]: 0.95 µM; fold change (FC) [24]: 3; Activity [25]: 62.01%
COc1ccc(/C=C\c2cc(OC)c(OC)c(OC)c2)cc1NC(=O)c1cn(Cc2cccc(Oc3ccccc3)c2)nn1,5.74 µM,4.19 µM,3.23 µM,2.57 µM,3.71 µM,
COc1cccc(Cn2cc(C(=O)Nc3c(/C=C\c4cc(OC)c(OC)c(OC)c4)ccc(OC)c3O)nn2)c1,9.51 µM,1.94 µM,4.57 µM,1.62 µM,1.95 µM,
COc1cc(/C=C\c2cc(OC)c(OC)c(OC)c2)cc(NC(=O)c2cn(Cc3cccc(Oc4ccccc4)c3)nn2)c1OC,6.61 µM,4.26 µM,5.88 µM,2.68 µM,3.99 µM,
COc1ccc(/C=C\c2cc(OC)c(OC)c(OC)c2)c(NC(=O)c2cn(Cc3cccc(Oc4ccccc4)c3)nn2)c1O,7.41 µM,4.26 µM,5.01 µM,3.63 µM,4.68 µM,
CC(=O)O[C@H]1C(=O)[C@@]2(C)[C@H]([C@H](OC(=O)c3ccccc3)[C@]3(O)C[C@H](OC(=O)[C@H](O)[C@@H](NC(=O)c4ccccc4)c4ccccc4)C(C)=C1C3(C)C)[C@]1(OC(C)=O)CO[C@@H]1C[C@@H]2O,,,,,,Activity [17]: inactive
COc1ccc(/C=C\c2cc(OC)c(OC)c(OC)c2)c(NC(=O)c2cn(Cc3cc(OC)c(OC)c(OC)c3)nn2)c1O,5.13 µM,2.4 µM,0.77 µM,0.83 µM,1.7 µM,
COc1ccc(/C=C\c2cc(OC)c(OC)c(OC)c2)cc1O [COMBRETASTATIN A4],0.005 µM,,0.018 µM,0.052 µM,,Activity [7]: 26.48%; Activity [13]: 8.09%; Activity [16]: Active; Activity [17]: Active; Activity [20]: 4.11%; Activity [25]: 61.32%
COc1cccc(Cn2cc(C(=O)Nc3cc(/C=C\c4cc(OC)c(OC)c(OC)c4)ccc3OC)nn2)c1,5.27 µM,1.61 µM,1.14 µM,1.86 µM,1.8 µM,
COc1cc(/C=C\c2cc(OC)c(OC)c(OC)c2)cc(NC(=O)c2cn(Cc3cc(OC)c(OC)c(OC)c3)nn2)c1OC,4.76 µM,1.38 µM,0.72 µM,0.181 µM,3.39 µM,

# Source: ChEMBL document CHEMBL3352728, “Synthesis and biological evaluation of 1,2,3-triazole linked aminocombretastatin conjugates as mitochondrial mediated apoptosis inducers” (Bioorg Med Chem, 2014)
